Measured values: ChEMBL document CHEMBL5058577, “EUbOPEN Chemogenomics Library 2 (Multiplex)” (2022)

Tested on: Fibroblast
Test: Multiplex assay against human fibroblast
Assay type: toxicity, cell-based
Summary of the method: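 Live cells were stained at seeding with Hoechst33342, BioTracker Green Microtubule Cytoskeleton Dye, MitoTracker Red and Annexin V Alexa Fluor 680. Following compound addition, they were imaged on a CQ1 microscope at 37°C and 5% CO2 and gated by CellPathfinder machine learning into Hoechst high-intensity objects or normal cells, with normal cells split into healthy, pyknosed or fragmented nuclei and pyknosed cells into mitotic or apoptotic. Tubulin, mitochondrial-mass and membrane-permeability phenotypes are per cents of healthy-nucleus cells.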

[1] = 12 h, 1 µM, compound concentration 1 uM, replicate 1
[2] = 12 h, 1 µM, compound concentration 1 uM, replicate 2
[3] = 12 h, 10 µM, compound concentration 10 uM, replicate 1
[4] = 12 h, 10 µM, compound concentration 10 uM, replicate 2
[5] = 24 h, 1 µM, compound concentration 1 uM, replicate 1
[6] = 24 h, 1 µM, compound concentration 1 uM, replicate 2
[7] = 24 h, 10 µM, compound concentration 10 uM, replicate 1
[8] = 24 h, 10 µM, compound concentration 10 uM, replicate 2
[9] = 48 h, 1 µM, compound concentration 1 uM, replicate 1
[10] = 48 h, 1 µM, compound concentration 1 uM, replicate 2
[11] = 48 h, 10 µM, compound concentration 10 uM, replicate 1
[12] = 48 h, 10 µM, compound concentration 10 uM, replicate 2

## Cc1c(Cc2ccc3ccccc3n2)c2cc(F)ccc2n1CC(=O)O [TIMAPIPRANT]
[1]
  Population Apoptotic (%): 41%
  Population Fragmented Nuclei (%): 12%
  Population Healthy Nuclei (%): 67%
  Population Hoechst High Intensity Objects (%): 5%
  Population Membrane Permeable-Phenotype (%): 1%
  Population Mitochondria Different-Phenotype (%): 7%
  Population Mitotic Cells (%): 58%
  Population Normal (%): 94%
  Population Pyknosed Nuclei (%): 19%
  Population Tubulin-Different-Phenotype (%): 26%
  Total Cell Count: 171
[2]
  Population Apoptotic (%): 33%
  Population Fragmented Nuclei (%): 28%
  Population Healthy Nuclei (%): 49%
  Population Membrane Permeable-Phenotype (%): 9%
  Population Mitochondria Different-Phenotype (%): 4%
  Population Mitotic Cells (%): 66%
  Population Pyknosed Nuclei (%): 22%
  Population Tubulin-Different-Phenotype (%): 43%
  Total Cell Count: 142
[3]
  Population Apoptotic (%): 66%
  Population Fragmented Nuclei (%): 13%
  Population Healthy Nuclei (%): 77%
  Population Hoechst High Intensity Objects (%): 2%
  Population Membrane Permeable-Phenotype (%): 0%
  Population Mitochondria Different-Phenotype (%): 7%
  Population Mitotic Cells (%): 33%
  Population Normal (%): 97%
  Population Pyknosed Nuclei (%): 8%
  Population Tubulin-Different-Phenotype (%): 35%
  Total Cell Count: 147
[4]
  Population Apoptotic (%): 53%
  Population Fragmented Nuclei (%): 26%
  Population Healthy Nuclei (%): 53%
  Population Hoechst High Intensity Objects (%): 5%
  Population Membrane Permeable-Phenotype (%): 1%
  Population Mitotic Cells (%): 46%
  Population Normal (%): 95%
  Population Pyknosed Nuclei (%): 19%
  Population Tubulin-Different-Phenotype (%): 43%
  Total Cell Count: 160
[5]
  Population Apoptotic (%): 33%
  Population Fragmented Nuclei (%): 9%
  Population Healthy Nuclei (%): 73%
  Population Hoechst High Intensity Objects (%): 1%
  Population Membrane Permeable-Phenotype (%): 3%
  Population Mitochondria Different-Phenotype (%): 2%
  Population Mitotic Cells (%): 66%
  Population Normal (%): 98%
  Population Pyknosed Nuclei (%): 17%
  Population Tubulin-Different-Phenotype (%): 26%
  Total Cell Count: 158
[6]
  Population Apoptotic (%): 47%
  Population Fragmented Nuclei (%): 30%
  Population Healthy Nuclei (%): 52%
  Population Hoechst High Intensity Objects (%): 5%
  Population Membrane Permeable-Phenotype (%): 7%
  Population Mitochondria Different-Phenotype (%): 4%
  Population Mitotic Cells (%): 52%
  Population Normal (%): 94%
  Population Tubulin-Different-Phenotype (%): 38%
  Total Cell Count: 142
[7]
  Population Apoptotic (%): 66%
  Population Fragmented Nuclei (%): 14%
  Population Healthy Nuclei (%): 77%
  Population Hoechst High Intensity Objects (%): 2%
  Population Membrane Permeable-Phenotype (%): 0%
  Population Mitochondria Different-Phenotype (%): 6%
  Population Mitotic Cells (%): 33%
  Population Normal (%): 97%
  Population Pyknosed Nuclei (%): 8%
  Population Tubulin-Different-Phenotype (%): 30%
  Total Cell Count: 150
[8]
  Population Apoptotic (%): 52%
  Population Fragmented Nuclei (%): 29%
  Population Healthy Nuclei (%): 58%
  Population Hoechst High Intensity Objects (%): 7%
  Population Membrane Permeable-Phenotype (%): 3%
  Population Mitochondria Different-Phenotype (%): 10%
  Population Mitotic Cells (%): 47%
  Population Normal (%): 92%
  Population Pyknosed Nuclei (%): 12%
  Population Tubulin-Different-Phenotype (%): 52%
  Total Cell Count: 164
[9]
  Population Apoptotic (%): 72%
  Population Fragmented Nuclei (%): 15%
  Population Healthy Nuclei (%): 72%
  Population Hoechst High Intensity Objects (%): 7%
  Population Membrane Permeable-Phenotype (%): 0%
  Population Mitochondria Different-Phenotype (%): 2%
  Population Mitotic Cells (%): 27%
  Population Normal (%): 92%
  Population Pyknosed Nuclei (%): 12%
  Population Tubulin-Different-Phenotype (%): 25%
  Total Cell Count: 162
[10]
  Population Apoptotic (%): 61%
  Population Fragmented Nuclei (%): 36%
  Population Healthy Nuclei (%): 48%
  Population Hoechst High Intensity Objects (%): 6%
  Population Membrane Permeable-Phenotype (%): 2%
  Population Mitochondria Different-Phenotype (%): 1%
  Population Mitotic Cells (%): 38%
  Population Normal (%): 94%
  Population Pyknosed Nuclei (%): 14%
  Population Tubulin-Different-Phenotype (%): 34%
  Total Cell Count: 150
[11]
  Population Apoptotic (%): 66%
  Population Fragmented Nuclei (%): 18%
  Population Healthy Nuclei (%): 75%
  Population Hoechst High Intensity Objects (%): 5%
  Population Membrane Permeable-Phenotype (%): 0%
  Population Mitochondria Different-Phenotype (%): 3%
  Population Mitotic Cells (%): 33%
  Population Normal (%): 94%
  Population Pyknosed Nuclei (%): 6%
  Population Tubulin-Different-Phenotype (%): 31%
  Total Cell Count: 152
[12]
  Population Apoptotic (%): 60%
  Population Fragmented Nuclei (%): 30%
  Population Healthy Nuclei (%): 59%
  Population Hoechst High Intensity Objects (%): 2%
  Population Membrane Permeable-Phenotype (%): 1%
  Population Mitochondria Different-Phenotype (%): 1%
  Population Mitotic Cells (%): 40%
  Population Normal (%): 97%
  Population Pyknosed Nuclei (%): 9%
  Population Tubulin-Different-Phenotype (%): 37%
  Total Cell Count: 157
